96 compounds from ChEMBL document CHEMBL4513216, “Probing the Open Global Health Chemical Diversity Library for Multistage-Active Starting Points for Next-Generation Antimalarials” (ACS Infect Dis, 2020) can be followed below.

The structures appear in SMILES notation.

The data set in a line: Toxicity liver stage against HepG2, at 10uM. It is filed as cell-based. The arrangement: test concentration 10 uM, cell line HepG2-A16-CD81EGFP. Conditions: human, HepG2-A16-CD81EGFP cells; read-out: INHIBITION
The method in brief: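 Uninfected HepG2-A16-CD81EGFP cells, 3 × 10^3 per well, 1536-well, plated on prespotted compound at 10 μM final, parasite-free screening media added to match infected plates; puromycin 10 μM positive, DMSO 0.5% negative; run in parallel with 48 h PbLuc assay at 37 °C, 5% CO2; viability by CellTiter-Glo luminescence, normalized to controls.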
`O=C([C@@H]1Cc2[nH]cnc2CN1C(=O)NC1CCCCC1)N1CCCC1`: the cytotoxicity at 10 µM was determined as 6.06%.
In the case of `CN1C[C@@H](F)[C@@H](OCc2nc3ccc(C#N)cc3[nH]2)C1`, the cytotoxicity at 10 µM turned out to be 0.434%.
In the case of `Cc1cc(NCCO)nc(-c2ccccc2O)n1`, the cytotoxicity at 10 µM is 14.1%.
Turning to `O=S(=O)(NCCn1ccc(-c2ccncc2)n1)C1CC1`, the cytotoxicity at 10 µM is 0.794%.
Under `CC(=O)N1CCOC2(CCCN(C(=O)CCN3CCCCC3)C2)C1` (stereo unspecified) stands -2.51%.
Under `Cc1cc(C)cc(C(=O)N2CCCC3(CCCC(=O)N3C)C2)c1` (stereo unspecified) stands 5.06%; under `Cc1ccc(N2CC[C@H](O)[C@@H]2Cc2cnn(C)c2)nn1`, 0.434%; under `CCOCC1CN(C(=O)c2ccsc2)Cc2nn(C)cc21` (stereo unspecified), 3.39%.
For the compound `CCN(C)c1ncnc2c1CCN(C(=O)c1ccc(C)o1)CC2`, the cytotoxicity at 10 µM is -0.796%.
Under `COc1nn(C)c2c1CCCN(C(=O)COc1ccccc1)C2` stands 3.91%; under `COc1nn(C)c2c1CCCN(C(=O)c1ccc[nH]1)C2`, -0.966%.
Take `CCn1nnc2c1C(COC)CN(C(=O)Cc1ccccn1)C2` (stereo unspecified): the cytotoxicity at 10 µM came out at 4.64%.
For `CN1CC2(CCNCC2)COc2ccccc2S1(=O)=O`, the cytotoxicity at 10 µM came out at 4.58%.
With `Cc1ccsc1C(=O)N1CC(C(=O)NC(C)C)C2(CCOCC2)C1` (stereo unspecified) the figure was -1.49%.
With `CN(C(=O)Cn1nc(-c2ccccc2)ccc1=O)C1CCS(=O)(=O)C1` (stereo unspecified) the figure was 1.82%; with `Cc1ccc(C)c(C(NC(=O)C(C)(C)C)c2cccnc2)c1` (stereo unspecified), -3.7%.
With `CCC(C)c1noc(C2CCN(C(=O)c3ccccn3)CC2)n1` (stereo unspecified) the figure was 4.59%; with `COCCCNS(=O)(=O)c1cccc(CSC)c1`, 11.9%; with `O=C(NC1CCCC1)c1cnn2c(-c3ccco3)ccnc12`, 10.2%.
For the compound `CCN1C(=O)C(C)(C)c2cc(NC(=O)c3ccco3)ccc21`, the cytotoxicity at 10 µM was -10.2%.
Under `Cc1nc2cc(-c3nccn3C)nn2c(N2CCCC(CO)C2)c1C` (stereo unspecified) stands -4.38%; under `Cc1ccc(CNc2nc(O)cc(C3CC(=O)N(C)C3)n2)cc1` (stereo unspecified), -17.8%.
With `COc1ccc(Cn2nc(C(N)=O)ccc2=O)c(Cl)c1` the figure was 10.2%.
With `CC(c1ccco1)N(C(=O)COc1ccc(C#N)cc1)C1CC1` (stereo unspecified) the figure was -6.6%; with `COc1ccc(-c2noc(CCC(=O)N3CCOCC3(C)C)n2)cc1`, 6.99%; with `Cc1nc2n(n1)CC(NCCCc1nc(-c3cccs3)no1)CC2` (stereo unspecified), -4.38%.
For the compound `Cc1ccc(-c2ncc(CN3CCN(S(N)(=O)=O)CC3)s2)o1`, the cytotoxicity at 10 µM was -3.41%.
Under `CC(CO)NC(=O)Nc1ccc(CC#N)cc1` (stereo unspecified) stands -3.39%.
With `C=C(C)CN(CC)C(=O)c1cc(Cl)ccc1NS(C)(=O)=O` the figure was 7.17%.
Under `CCN1CCN(C(=O)c2ccc(OC)nn2)c2ccccc21` stands -1.78%.
As for `COC(=O)c1ccc(Cl)c(S(=O)(=O)Nc2ccc(F)c(C(N)=O)c2)c1`, the cytotoxicity at 10 µM is 3.68%.
Under `O=C(c1ccc(NCc2cccc(F)c2)cc1)N1CCCC1` stands 10.1%; under `CC(CS(C)(=O)=O)NC(=O)N1CC2(CCCC2)c2ccccc21` (stereo unspecified), -4.34%.
Under `Cc1nnc(CN(Cc2ccco2)Cc2cccc3c2OCO3)n1C` stands -0.535%; under `COCc1ccccc1C(=O)NCC(O)c1ccc(Cl)s1` (stereo unspecified), -6.63%.
Consider `Cc1nc(-c2cccc(C#N)c2)nn1CC1(O)CCCCC1`, for which the cytotoxicity at 10 µM is -2.62%.
With `COc1c(C)cnc(CNC(=O)c2cc(C)nc3c2c(C)nn3C)c1C` the figure was -1.28%; with `CC(C)(C)OC(=O)NCC1CCCCN1Cc1cccnc1` (stereo unspecified), -0.502%.
With `CC(C)(C)OC(=O)NC(C)(C)c1noc(CSc2nncs2)n1` the figure was 16.6%.
With `Cc1cc(C)n(CC2CCCCN2CC(=O)Nc2nnc(C)s2)n1` (stereo unspecified) the figure was 0.668%; with `OCC1(NCc2cnc(-c3ccccn3)s2)CCOCC1`, 9.32%; with `COCC(=O)NC1CCCN(c2ccc(C)cc2)C1=O` (stereo unspecified), -0.82%.
For `C[S+]([O-])c1ccc(NC(=O)CC2=CCCCC2)cc1` (stereo unspecified), the cytotoxicity at 10 µM came to 0.304%.
Under `CC(C)CCN(C(=O)c1cc2c([nH]c1=O)CCCC2=O)C1CC1` stands -2.98%.
With `Cc1nc2sccn2c1CNc1cc(C(=O)O)ccc1F` the figure was 4.59%.
Under `CCc1cnc(CNc2ccc(C(=O)NCc3ccco3)cc2C)o1` stands -0.375%; under `CC(C)c1nsc(N2CCS(=O)(=O)CC2)n1`, -2.41%.
With `CS(=O)(=O)NC1CCN(C(=O)c2[nH]c3ccc(Cl)cc3c2Cl)CC1`, the cytotoxicity at 10 µM came to 16.3%.
Take `O=C(CNc1ccc(OCC2CCOCC2)cc1)NCc1ccco1`: the cytotoxicity at 10 µM is 3.43%.
With `COCCOc1ncccc1NCc1nc2ccccc2n1C` the figure was 5.95%; with `COC(=O)CN(Cc1ccccc1C)C(=O)CCCNC(=O)C1CC1`, -13.4%; with `CN1CC(C(=O)NC(C)(C)C)CC1=O` (stereo unspecified), -3.36%.
Regarding `CN(C)CCN1CCO[C@@H]2CCN(C(=O)c3cccn3C)CC[C@H]21`, the cytotoxicity at 10 µM came out at 7.17%.
For the compound `CN1CCC(Cc2noc(-c3cn(Cc4ccccc4Cl)nn3)n2)CC1`, the cytotoxicity at 10 µM was -3.28%.
For the compound `CS(=O)(=O)Cc1nc(C2CC2)nn1-c1ccccn1`, the cytotoxicity at 10 µM stood at 1.87%.
Under `O=C(N[C@H]1CN(C2CCOCC2)C[C@@H]1C1CC1)c1cc(O)no1` stands 8.4%.
`Cc1cc(CN2CC[C@@H]3[C@@H](CCC(=O)N3CCc3c[nH]cn3)C2)oc1C`: the cytotoxicity at 10 µM is -0.466%.
With `CN1CCCN(C(=O)c2nc3sccn3c2-c2ncc[nH]2)CC1` the figure was -4.34%; with `O=C1CCCN1CCCNCc1cc(O)c2cccc(F)c2n1`, -1.16%; with `CC(C)Cc1ncc2c(n1)CN(c1cc(N)nc(N)n1)C2`, -6.27%.
Under `CN(C)CCN1CC2(CCN(C(=O)c3cnccn3)CC2)OC1=O` stands 9%.
With `O=C(C1NCCc2[nH]cnc21)N1CCC2(CC1)CNc1ccccc12` (stereo unspecified) the figure was 1.04%.
`Cc1ocnc1C(=O)N1CCC(c2nccn2Cc2ccncc2)CC1`: the cytotoxicity at 10 µM is -8.26%.
Regarding `CCc1nc(C)c([C@H]2CN(C)C[C@@H]2C(=O)NC(C)(C)c2ccccc2)[nH]1`, the cytotoxicity at 10 µM was found to be 2.12%.
Under `O=C(C(O)c1ccccc1Cl)N1CCCN(Cc2cccnc2)CC1` (stereo unspecified) stands 5.5%; under `O=C(c1ccc2ccccc2c1)C1CCCN(C(=O)Cn2cncn2)C1` (stereo unspecified), 2.6%; under `O=C(c1ccoc1)N1CCC(Nc2cccnn2)CC1`, -5.85%.
Under `Cn1c(CN2CCOC(CNc3cccnn3)C2)nnc1C1CC1` (stereo unspecified) stands 5.18%; under `Cc1cnc(C(=O)N2CCCCC2c2nc(C)cs2)cn1` (stereo unspecified), -15.3%.
With `CC(C(=O)NCCCN1CCN(c2ccccc2)CC1)n1cncn1` (stereo unspecified) the figure was -5.93%; with `Cc1noc(C)c1CN1CCCC1c1c(C)nn(C)c1Cl` (stereo unspecified), -2%; with `CN(CC(=O)N1CCC(COc2ccccc2)CC1)c1cnccn1`, -10.7%.
For the compound `Cc1nc(CN2CCCN(C(=O)c3cnccn3)CC2)cs1`, the cytotoxicity at 10 µM was -9.51%.
With `COc1cc(C(=O)N2CCCC(n3cncn3)C2)ccc1C` (stereo unspecified) the figure was -3.86%; with `CCOCC(O)CN1CCN(C(=O)Cc2cccc(Cl)c2)CC1` (stereo unspecified), -7.69%.
Under `Cn1cc(C(=O)NCC2CCN(C(=O)NC3CC3)CC2)cn1` stands 2.05%; under `COc1ccc(CC(=O)N2CCC(Nc3ccc(C)nn3)CC2)cc1`, -5.34%; under `CC(C)c1nc(CN(C)C2CCN(CCc3ccncc3)C2)no1` (stereo unspecified), -28.4%.
With `CCc1nc(CN(C)C2CCN(CCCOc3ccccc3)C2)no1` (stereo unspecified) the figure was 0.141%; with `CCC1CCCCN1C(=O)c1ccnc(N(C)C)c1` (stereo unspecified), -0.743%.
In the case of `CC(=O)N(Cc1ncc(C)o1)C1CCN(Cc2cc(C)on2)C1` (stereo unspecified), the cytotoxicity at 10 µM is -5.03%.
With `CCc1nnc(CNC2CCCN(Cc3noc(C4CC4)n3)C2)o1` (stereo unspecified) the figure was -5.46%; with `Cc1cc(CN(C)C(=O)c2ccc(F)cc2F)no1`, -6.47%.
Under `CCCc1n[nH]c(C2CN(C(=O)c3ccco3)CCO2)n1` (stereo unspecified) stands -2.7%.
With `COc1cccc(COCC(=O)N2CCN(CC(C)(C)O)CC2)c1` the figure was -5.64%; with `c1cnn(CC2CN(Cc3nc(-c4ccsc4)no3)CCO2)c1` (stereo unspecified), -8.06%.
Turning to `CN(C)CCNC(=O)C1Cc2nc(-c3ccsc3)sc2N1CC1CC1` (stereo unspecified), the cytotoxicity at 10 µM stood at 3.54%.
As for `O=C1N(Cc2cccc(F)c2)CCC12CCN(c1ccccn1)CC2`, the cytotoxicity at 10 µM was -1.16%.
With `CNC(=O)CN1CCOCC2(C1)CN(C(=O)C(C)C)CCO2` (stereo unspecified) the figure was -0.182%.
With `CC(C)CN1CCC2(CCN(Cc3ccc(F)cc3)CC2)C1=O` the figure was 5.71%; with `O=C(c1ccnnc1)N1C[C@H](Oc2ccccn2)[C@H]2OCCC[C@H]21`, -0.00736%; with `Cc1cc(C(=O)N2CCc3nc(C4CCCN4)ncc3C2)cs1` (stereo unspecified), 2.56%.
`COCC(=O)N1CCO[C@H]2[C@H](OCc3cccnc3)CC[C@@H]21`: the cytotoxicity at 10 µM was -2.01%.
With `O=C(C1CCCCC1)N1C[C@@H]2CCN(c3cnccn3)C[C@@H]2C1` the figure was 5.68%; with `CC1CCN(c2nc3cn(C4CCS(=O)(=O)C4)c(=O)c-3c[nH]2)CC1` (stereo unspecified), -14.2%; with `COc1cc(C(=O)N2C[C@@H]3CC[C@H]2CN(Cc2cscn2)C3)ccn1`, 3.2%.
